# Experimental data as given in PMC7655718 (The Journal of antibiotics, 2020).
# Like-named read-outs stand apart in the source and are kept apart here.
# Legend:
# [1] = tested on: S. aureus ATCC 25923 biofilm formation; assay: Biofilm inhibition assay; format: cell-based, Staphylococcus aureus
# Procedure, shortened: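 Blood-agar culture was suspended in PBS (0.5 McFarland), then diluted 1:100 in yeast extract casamino acid broth (about 1x10^6 cfu/mL). Compound at 2xMIC, MIC and 0.5xMIC was added before biofilm formation, in triplicate, with broth-only and bacteria+DMSO controls. Incubation was 35 °C for 24 h. Wells were PBS-washed, dried, stained with 0.1% crystal violet, solubilised in 33% acetic acid and read at 620 nm. % inhibition = [1−(ODcompound−ODbroth)/(ODdmso−ODbroth)]×100, from mean and SD.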
# [2] = tested on: S. aureus ATCC 33592 (Sa92); assay: MIC, microdilution with resazurin; format: cell-based; conditions: Staphylococcus aureus, ATCC33592, read-out: MIC Sa92
# Procedure, shortened: (§1)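 Compounds dissolved in DMSO at 2 mg/mL. Overnight blood-agar colonies were suspended in PBS to 0.5 McFarland, then diluted in Mueller Hinton broth to about 1x10^6 cfu/mL with resazurin (1:1000 of 0.1% w/v stock). Twofold DMSO dilutions were added 1:40, giving 50 to 0.4 μg/mL at 2.5% DMSO. Incubation was 35 °C for 16-20 h. Blue/non-turbid wells counted as inhibited, pink/turbid as grown.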
# [3] = tested on: S. aureus ATCC 33599 (MRSA); assay: Time kill assay; format: cell-based, Staphylococcus aureus; conditions: 4xMIC
# Procedure, shortened: (§2)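 Growth curves by optical density set the log phase. Log-phase bacteria (about 2 h shaking in Mueller Hinton broth II) were diluted in warm broth to about 3x10^6 cfu/mL. They were exposed to compound at 4xMIC (other multiples where indicated), in triplicate, at 35 °C. Colistin (A. baumannii) or vancomycin (S. aureus) and DMSO were included. Samples at 0, 2, 4, 6, 8, 10, 12 and 24 h were counted by drop plate on blood agar (18-24 h, 35 °C). Log cfu/mL was plotted against time.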
# [4] = tested on: S. aureus ATCC 33591 (Sa91); assay: MIC, microdilution with resazurin; format: cell-based; conditions: Staphylococcus aureus, ATCC33591, read-out: MIC Sa91
# Procedure, shortened: as §1
# [5] = tested on: B. subtilis ATCC 6623 (Bs); assay: MIC, microdilution with resazurin; format: cell-based, Bacillus subtilis; conditions: Bacillus subtilis, ATCC6623, read-out: MIC Bs
# [6] = tested on: S. aureus ATCC 25923 preformed biofilm; assay: Biofilm destruction assay; format: cell-based, Staphylococcus aureus; conditions: 2xMIC
# Procedure, shortened: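 Biofilm was first grown in 96-well plates for 24 h at 35 °C and washed with PBS to remove unadhered cells. Fresh yeast extract casamino acid broth was added with compound at 2xMIC, MIC or 0.5xMIC, or DMSO, in triplicate, plus broth-only wells. Incubation was 35 °C for 24 h. Crystal violet was stained, solubilised and read at 620 nm. % destruction = [1−(ODcompound−ODbroth)/(ODdmso−ODbroth)]×100, from triplicate means.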
# [7] = tested on: S. aureus ATCC 700699 (Sa99); assay: MIC, microdilution with resazurin; format: cell-based; conditions: Staphylococcus aureus, ATCC700699, read-out: MIC Sa99
# Procedure, shortened: as §1
# [8] = tested on: A. baumannii ATCC 747 (Ab47); assay: MIC, microdilution with resazurin; format: cell-based, Acinetobacter baumannii; conditions: for MIC: Acinetobacter baumannii, ATCC747, read-out: MIC Ab47; for MIC Ab47: A. baumannii ATCC 747
# Procedure, shortened: as §1
# [9] = tested on: S. aureus ATCC 25923 (Sa23); assay: MIC, microdilution with resazurin; format: cell-based; conditions: Staphylococcus aureus, ATCC25923, read-out: MIC Sa23
# Procedure, shortened: as §1
# [10] = tested on: A. baumannii ATCC 19606 (type strain, Ab06); assay: MIC and MBC; format: cell-based, Acinetobacter baumannii; conditions: for MIC Ab06: A. baumannii ATCC 19606 (type strain)
# Procedure, shortened: as §1
# [11] = tested on: S. aureus BAA-2312 (Sa12); assay: MIC, microdilution with resazurin; format: cell-based; conditions: Staphylococcus aureus, BAA2312, read-out: MIC Sa12
# Procedure, shortened: as §1
# [12] = tested on: S. aureus ATCC 33599 (MRSA); assay: MIC and MBC; format: cell-based, Staphylococcus aureus; conditions: Staphylococcus aureus, ATCC33599|MRSA
# Procedure, shortened: as §1
# [13] = tested on: S. epidermidis 700296 (Se); assay: MIC, microdilution with resazurin; format: cell-based; conditions: Staphylococcus epidermidis, read-out: MIC Se
# Procedure, shortened: as §1
# [14] = tested on: tested Gram-positive bacterial strains; assay: MIC, text summary over tested Gram-positive strains; format: cell-based
# [15] = tested on: S. aureus ATCC 33599 (MRSA); assay: BacLight membrane permeability assay; format: cell-based, Staphylococcus aureus; conditions: versus positive control vancomycin
# [16] = tested on: human embryonic kidney cell line (HEK293); assay: Toxicity against HEK293 cell line; format: cell-based; conditions: HEK293 IC50 over MIC; as high as
# [17] = tested on: tested A. baumannii strains; assay: MIC, text summary over A. baumannii strains; format: cell-based, Acinetobacter baumannii; conditions: Acinetobacter baumannii, read-out: MIC value as low as
# Procedure, shortened: as §1
# [18] = tested on: A. baumannii ATCC BAA-1605 (Ab05); assay: MIC, microdilution with resazurin; format: cell-based, Acinetobacter baumannii
# Procedure, shortened: as §1
# A. baumannii ATCC 19606 = assay: Time kill assay; format: cell-based, Acinetobacter baumannii; conditions: 4xMIC; for time kill effect: 24 hours at 35 °C
# Procedure, shortened: as §2
# [19] = Acinetobacter baumannii, ATCC19606, read-out: MIC Ab06
# [20] = Acinetobacter baumannii, ATCC19606
Compound,MIC [2] [µg/mL],MIC [4] [µg/mL],MIC [5] [µg/mL],MIC [7] [µg/mL],MIC [8] [µg/mL],MIC [9] [µg/mL],"MIC [10, 19] [µg/mL]",MIC [11] [µg/mL],MIC [13] [µg/mL],MIC Ab05 [18],MIC Ab47 [8],time kill effect (A. baumannii ATCC 19606),MIC Ab06 [10],also measured
"CN[C@H](CC(C)C)C(=O)N[C@H]1C(=O)N[C@@H](CC(N)=O)C(=O)N[C@H]2C(=O)N[C@H]3C(=O)N[C@H](C(=O)N[C@H](C(=O)O)c4cc(O)cc(O)c4-c4cc3ccc4O)[C@H](O)c3ccc(c(Cl)c3)Oc3cc2cc(c3O[C@@H]2O[C@H](CO)[C@@H](O)[C@H](O)[C@H]2O[C@H]2C[C@](C)(N)[C@H](O)[C@H](C)O2)Oc2ccc(cc2Cl)[C@H]1O [VC, vancomycin, reference compound]",0.39,3.12,0.195,3.12,> 50,1.56,> 50,0.78,3.12,–,–,–,–,"inhibition of biofilm formation ([1]; 0.5xMIC): weak inhibition; inhibition of biofilm formation ([1]; 2xMIC and MIC concentration): potent inhibition; time until bacteria were eliminated [3]: ≤ 8 h; time kill effect ([3]; 24 hours at 35 °C): mildly bactericidal; destruction of preformed biofilm ([6]; MIC and 0.5xMIC tested, 24 hours): almost failed to show any activity; MBC [12]: 6.25 µg/mL; MIC [12]: 3.12 µg/mL"
O=C(O)c1ccc(-n2cc(/C=N/Nc3cc(F)ccc3F)c(-c3ccc4ccccc4c3)n2)cc1 [Compound 19],1.56,3.12,3.12,0.78,> 50,1.56,> 50,3.12,3.12,–,–,–,–,"inhibition of biofilm formation ([1]; 2xMIC, MIC and 0.5xMIC concentrations, 24 hours): most effective compound; antimicrobial activity against the tested strains [14]: enhanced activity against all the tested strains; destruction of preformed biofilm [6]: potent activity; membrane disruption activity, PI/SYTO-9 ratio [15]: more potent membrane disruption activity than vancomycin; selectivity factor (IC50/MIC) [16]: ≤ 48.7"
O=C(O)c1ccc(-n2cc(/C=N/Nc3ccccc3F)c(-c3ccc4ccccc4c3)n2)cc1 [Compound 14],1.56,12.5,6.25,3.12,25,12.5,25,12.5,12.5,–,–,–,–,MIC ([14]; read-out: MIC value as low as): ≥ 1.56 µg/mL; MIC [17]: ≥ 6.25 µg/mL
O=C(O)c1ccc(-n2cc(/C=N/Nc3ccc(Br)cc3)c(-c3ccc4ccccc4c3)n2)cc1 [Compound 18],3.12,12.5,6.25,0.78,6.25,6.25,1.56,12.5,12.5,moderate growth inhibitor,moderate growth inhibitor,bacteriostatic effect,–,"MBC [10, 20]: 12.5 µg/mL; MIC [10, 20]: 1.56 µg/mL; increase in log10 cfu/mL of the bacterial population (A. baumannii ATCC 19606; through 24 hours): ≤ 2 fold"
O=C(O)c1ccc(-n2cc(/C=N/Nc3cccc(Br)c3)c(-c3ccc4ccccc4c3)n2)cc1 [Compound 17],1.56,6.25,3.12,1.56,> 50,6.25,12.5,6.25,6.25,did not inhibit the growth,did not inhibit the growth,–,moderately inhibited the growth,–
colistin [reference compound],–,–,–,–,–,–,–,–,–,3.125 µg/mL,1.56 µg/mL,immediate bactericidal effect,3.125 µg/mL,"MIC ([10]; A. baumannii ATCC 19606, Table 2): 3.125 µg/mL; MBC ([10]; A. baumannii ATCC 19606, concentration killing 99.9% or greater): 6.25 µg/mL; time to completely kill the starting population (A. baumannii ATCC 19606): ≤ 4 h"
